Experimental data as given in ChEMBL document CHEMBL4689842, “EUbOPEN Chemogenomics Library wave 1” (2021).
Values joined by “and” are separate entries in the source; they are usually repeats but may differ in a detail not shown here. Identical values can stand only once.

Key:
Format in all cases: toxicity, cell-based
[1] = system: Fibroblast; experiment: Multiplex assay against human fibroblast; conditions: 10 µM, compound concentration 10 uM
Outline: (§1)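 Values for tubulin, mitochondrial-mass and membrane-permeability phenotypes are per cents of cells with healthy nuclei. These cells were identified by CellPathfinder machine-learning gating of live cells that had been stained at seeding with Hoechst33342, BioTracker Green Microtubule Cytoskeleton Dye, MitoTracker Red and Annexin V Alexa Fluor 680 and imaged on a CQ1 microscope at 37°C and 5% CO2 after compound addition. The gating first set Hoechst high-intensity objects apart from normal cells, then split normal cells into healthy, pyknosed or fragmented nuclei, and pyknosed cells into mitotic or apoptotic.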

[2] = system: Fibroblast; experiment: Incucyte cell viability with human fibroblast; conditions: 10 µM, compound concentration 10 uM; also: filed as whole numbers so only -1 and 0 and 1 occur
[3] = system: HEK-293T; experiment: Incucyte cell viability with HEK293T; conditions: human, 10 µM, compound concentration 10 uM; also: filed as whole numbers so only -1 and 0 and 1 occur
[4] = system: HEK-293T; experiment: Multiplex assay against HEK293T; conditions: human, 10 µM, compound concentration 10 uM; outline: as §1
[5] = system: U2OS; experiment: Multiplex assay against U2OS; conditions: human, 10 µM, compound concentration 10 uM; outline: as §1
[6] = system: U2OS; experiment: Incucyte cell viability with U2OS; conditions: human, 10 µM, compound concentration 10 uM; also: filed as whole numbers so only -1 and 0 and 1 occur
[7] = 6 h, replicate number 1, timepoint 6 hours
[8] = 12 h, replicate number 1, timepoint 12 hours
[9] = 18 h, replicate number 1, timepoint 18 hours
[10] = 24 h, replicate number 1, timepoint 24 hours

COc1cc(C)c(Sc2cnc(NC(=O)c3ccc(CNC(C)C(C)(C)C)cc3)s2)cc1C(=O)N1CCN(C(C)=O)CC1 (stereo not drawn)
Population Apoptotic (%) ([1]; 12 h, replicate 1): 67% and 75% | Population Fragmented Nuclei (%) ([1]; 12 h, replicate 1): 22% and 35% | Population Healthy Nuclei (%) ([1]; 12 h, replicate 1): 60% and 50% | Population Hoechst High Intensity Objects (%) ([1]; 12 h, replicate 1): 12% | Population Membrane Permeable-Phenotype (%) ([1]; 12 h, replicate 1): 6% | Population Mitotic Cells (%) ([1]; 12 h, replicate 1): 32% and 25% | Population Normal (%) ([1]; 12 h, replicate 1): 87% | Population Pyknosed Nuclei (%) ([1]; 12 h, replicate 1): 14% | Population Tubulin-Different-Phenotype (%) ([1]; 12 h, replicate 1): 4% and 12% | Total Cell Count ([1]; 12 h, replicate 1): 276 and 186 | Population Apoptotic (%) ([1]; 12 h, replicate 2): 50% and 40% | Population Fragmented Nuclei (%) ([1]; 12 h, replicate 2): 46% and 56% | Population Healthy Nuclei (%) ([1]; 12 h, replicate 2): 38% and 33% | Population Hoechst High Intensity Objects (%) ([1]; 12 h, replicate 2): 29% and 43% | Population Membrane Permeable-Phenotype (%) ([1]; 12 h, replicate 2): 10% and 11% | Population Mitochondria Different-Phenotype (%) ([1]; 12 h, replicate 2): 10% and 27% | Population Mitotic Cells (%) ([1]; 12 h, replicate 2): 50% and 60% | Population Normal (%) ([1]; 12 h, replicate 2): 70% and 56% | Population Pyknosed Nuclei (%) ([1]; 12 h, replicate 2): 16% and 9% | Total Cell Count ([1]; 12 h, replicate 2): 71 and 94 | Population Apoptotic (%) ([1]; 24 h, replicate 1): 57% and 91% | Population Fragmented Nuclei (%) ([1]; 24 h, replicate 1): 18% and 31% | Population Healthy Nuclei (%) ([1]; 24 h, replicate 1): 69% and 53% | Population Hoechst High Intensity Objects (%) ([1]; 24 h, replicate 1): 17% and 13% | Population Membrane Permeable-Phenotype (%) ([1]; 24 h, replicate 1): 9% and 6% | Population Normal (%) ([1]; 24 h, replicate 1): 82% and 86% | Population Pyknosed Nuclei (%) ([1]; 24 h, replicate 1): 14% | Total Cell Count ([1]; 24 h, replicate 1): 264 and 192 | Population Apoptotic (%) ([1]; 24 h, replicate 2): 33% and 66% | Population Fragmented Nuclei (%) ([1]; 24 h, replicate 2): 46% and 54% | Population Healthy Nuclei (%) ([1]; 24 h, replicate 2): 42% and 33% | Population Hoechst High Intensity Objects (%) ([1]; 24 h, replicate 2): 23% and 42% | Population Membrane Permeable-Phenotype (%) ([1]; 24 h, replicate 2): 8% and 22% | Population Mitotic Cells (%) ([1]; 24 h, replicate 2): 66% and 33% | Population Normal (%) ([1]; 24 h, replicate 2): 76% and 57% | Population Pyknosed Nuclei (%) ([1]; 24 h, replicate 2): 11% | Total Cell Count ([1]; 24 h, replicate 2): 71 and 92 | Growth Rate [2, 7]: 0 | Growth Rate [2, 8]: 0 | Growth Rate [2, 9]: 0 | Growth Rate [2, 10]: 0 | Growth Rate [3, 7]: 0 | Growth Rate [3, 8]: 0 | Growth Rate [3, 9]: 0 | Growth Rate [3, 10]: 0 | Population Apoptotic (%) ([4]; 12 h, replicate 1): 22% and 18% | Population Fragmented Nuclei (%) ([4]; 12 h, replicate 1): 20% and 17% | Population Healthy Nuclei (%) ([4]; 12 h, replicate 1): 47% and 68% | Population Hoechst High Intensity Objects (%) ([4]; 12 h, replicate 1): 19% and 8% | Population Membrane Permeable-Phenotype (%) ([4]; 12 h, replicate 1): 6% and 3% | Population Mitotic Cells (%) ([4]; 12 h, replicate 1): 77% and 81% | Population Normal (%) ([4]; 12 h, replicate 1): 80% and 91% | Population Pyknosed Nuclei (%) ([4]; 12 h, replicate 1): 31% and 13% | Total Cell Count ([4]; 12 h, replicate 1): 653 and 686 | Population Fragmented Nuclei (%) ([4]; 12 h, replicate 2): 4% and 5% | Population Healthy Nuclei (%) ([4]; 12 h, replicate 2): 86% and 89% | Population Hoechst High Intensity Objects (%) ([4]; 12 h, replicate 2): 3% and 2% | Population Membrane Permeable-Phenotype (%) ([4]; 12 h, replicate 2): 1% | Population Mitochondria Different-Phenotype (%) ([4]; 12 h, replicate 2): 22% and 9% | Population Mitotic Cells (%) ([4]; 12 h, replicate 2): 85% and 95% | Population Normal (%) ([4]; 12 h, replicate 2): 96% and 97% | Population Pyknosed Nuclei (%) ([4]; 12 h, replicate 2): 9% and 4% | Total Cell Count ([4]; 12 h, replicate 2): 1194 and 1652 | Population Apoptotic (%) ([4]; 24 h, replicate 1): 28% and 21% | Population Fragmented Nuclei (%) ([4]; 24 h, replicate 1): 19% and 13% | Population Healthy Nuclei (%) ([4]; 24 h, replicate 1): 65% and 78% | Population Hoechst High Intensity Objects (%) ([4]; 24 h, replicate 1): 14% and 6% | Population Membrane Permeable-Phenotype (%) ([4]; 24 h, replicate 1): 10% and 6% | Population Mitotic Cells (%) ([4]; 24 h, replicate 1): 71% and 78% | Population Normal (%) ([4]; 24 h, replicate 1): 85% and 93% | Population Pyknosed Nuclei (%) ([4]; 24 h, replicate 1): 14% and 7% | Total Cell Count ([4]; 24 h, replicate 1): 664 and 754 | Population Apoptotic (%) ([4]; 24 h, replicate 2): 7% and 4% | Population Fragmented Nuclei (%) ([4]; 24 h, replicate 2): 15% and 22% | Population Healthy Nuclei (%) ([4]; 24 h, replicate 2): 81% and 74% | Population Hoechst High Intensity Objects (%) ([4]; 24 h, replicate 2): 3% | Population Membrane Permeable-Phenotype (%) ([4]; 24 h, replicate 2): 8% and 5% | Population Mitochondria Different-Phenotype (%) ([4]; 24 h, replicate 2): 5% and 2% | Population Mitotic Cells (%) ([4]; 24 h, replicate 2): 92% and 95% | Population Normal (%) ([4]; 24 h, replicate 2): 96% | Population Pyknosed Nuclei (%) ([4]; 24 h, replicate 2): 3% and 2% | Total Cell Count ([4]; 24 h, replicate 2): 2038 and 2847 | Population Apoptotic (%) ([5]; 12 h, replicate 1): 33% and 44% | Population Fragmented Nuclei (%) ([5]; 12 h, replicate 1): 6% and 2% | Population Healthy Nuclei (%) ([5]; 12 h, replicate 1): 84% | Population Hoechst High Intensity Objects (%) ([5]; 12 h, replicate 1): 3% and 4% | Population Mitochondria Different-Phenotype (%) ([5]; 12 h, replicate 1): 12% and 33% | Population Mitotic Cells (%) ([5]; 12 h, replicate 1): 66% and 55% | Population Normal (%) ([5]; 12 h, replicate 1): 96% and 95% | Population Pyknosed Nuclei (%) ([5]; 12 h, replicate 1): 8% and 6% | Population Tubulin-Different-Phenotype (%) ([5]; 12 h, replicate 1): 32% | Total Cell Count ([5]; 12 h, replicate 1): 180 and 143 | Population Apoptotic (%) ([5]; 12 h, replicate 2): 0% | Population Fragmented Nuclei (%) ([5]; 12 h, replicate 2): 5% | Population Healthy Nuclei (%) ([5]; 12 h, replicate 2): 90% and 89% | Population Hoechst High Intensity Objects (%) ([5]; 12 h, replicate 2): 12% and 8% | Population Mitochondria Different-Phenotype (%) ([5]; 12 h, replicate 2): 16% and 15% | Population Mitotic Cells (%) ([5]; 12 h, replicate 2): 100% | Population Normal (%) ([5]; 12 h, replicate 2): 87% and 91% | Population Pyknosed Nuclei (%) ([5]; 12 h, replicate 2): 3% and 4% | Population Tubulin-Different-Phenotype (%) ([5]; 12 h, replicate 2): 24% and 19% | Total Cell Count ([5]; 12 h, replicate 2): 98 and 130 | Population Apoptotic (%) ([5]; 24 h, replicate 1): 78% and 28% | Population Fragmented Nuclei (%) ([5]; 24 h, replicate 1): 2% and 4% | Population Healthy Nuclei (%) ([5]; 24 h, replicate 1): 90% and 92% | Population Hoechst High Intensity Objects (%) ([5]; 24 h, replicate 1): 1% | Population Membrane Permeable-Phenotype (%) ([5]; 24 h, replicate 1): 7% | Population Mitochondria Different-Phenotype (%) ([5]; 24 h, replicate 1): 14% and 24% | Population Normal (%) ([5]; 24 h, replicate 1): 98% | Population Pyknosed Nuclei (%) ([5]; 24 h, replicate 1): 6% and 3% | Population Tubulin-Different-Phenotype (%) ([5]; 24 h, replicate 1): 18% and 34% | Total Cell Count ([5]; 24 h, replicate 1): 222 and 212 | Population Apoptotic (%) ([5]; 24 h, replicate 2): 18% and 40% | Population Fragmented Nuclei (%) ([5]; 24 h, replicate 2): 3% and 7% | Population Healthy Nuclei (%) ([5]; 24 h, replicate 2): 80% and 89% | Population Hoechst High Intensity Objects (%) ([5]; 24 h, replicate 2): 10% and 7% | Population Membrane Permeable-Phenotype (%) ([5]; 24 h, replicate 2): 15% and 5% | Population Mitochondria Different-Phenotype (%) ([5]; 24 h, replicate 2): 25% and 33% | Population Mitotic Cells (%) ([5]; 24 h, replicate 2): 81% and 60% | Population Normal (%) ([5]; 24 h, replicate 2): 89% and 92% | Population Pyknosed Nuclei (%) ([5]; 24 h, replicate 2): 16% | Population Tubulin-Different-Phenotype (%) ([5]; 24 h, replicate 2): 15% and 28% | Total Cell Count ([5]; 24 h, replicate 2): 108 and 162 | Growth Rate ([6]; 0 h, replicate number 1, timepoint 0 hours): 0 | Growth Rate [6, 7]: 0 | Growth Rate [6, 8]: 0 | Growth Rate [6, 9]: 0 | Growth Rate [6, 10]: 0
